Reference: ChEMBL document CHEMBL2176955, “Discovery of the macrocycle 11-(2-pyrrolidin-1-yl-ethoxy)-14,19-dioxa-5,7,26-triaza-tetracyclo[19.3.1.1(2,6).1(8,12)]heptacosa-1(25),2(26),3,5,8,10,12(27),16,21,23-decaene (SB1518), a potent Janus kinase 2/fms-like tyrosine kinase-3 (JAK2/FLT3) inhibitor for the treatment of myelofibrosis and …” (J Med Chem, 2011)

Columns and labels:
[1] = target: Tyrosine-protein kinase JAK1 (Homo sapiens, UniProt P23458); test: Inhibition of recombinant JAK1 using Poly (Glu,Ala,Tyr) as substrate after 2 hrs by luminescence assay
Sequence of Tyrosine-protein kinase JAK1 (P23458 whole entry): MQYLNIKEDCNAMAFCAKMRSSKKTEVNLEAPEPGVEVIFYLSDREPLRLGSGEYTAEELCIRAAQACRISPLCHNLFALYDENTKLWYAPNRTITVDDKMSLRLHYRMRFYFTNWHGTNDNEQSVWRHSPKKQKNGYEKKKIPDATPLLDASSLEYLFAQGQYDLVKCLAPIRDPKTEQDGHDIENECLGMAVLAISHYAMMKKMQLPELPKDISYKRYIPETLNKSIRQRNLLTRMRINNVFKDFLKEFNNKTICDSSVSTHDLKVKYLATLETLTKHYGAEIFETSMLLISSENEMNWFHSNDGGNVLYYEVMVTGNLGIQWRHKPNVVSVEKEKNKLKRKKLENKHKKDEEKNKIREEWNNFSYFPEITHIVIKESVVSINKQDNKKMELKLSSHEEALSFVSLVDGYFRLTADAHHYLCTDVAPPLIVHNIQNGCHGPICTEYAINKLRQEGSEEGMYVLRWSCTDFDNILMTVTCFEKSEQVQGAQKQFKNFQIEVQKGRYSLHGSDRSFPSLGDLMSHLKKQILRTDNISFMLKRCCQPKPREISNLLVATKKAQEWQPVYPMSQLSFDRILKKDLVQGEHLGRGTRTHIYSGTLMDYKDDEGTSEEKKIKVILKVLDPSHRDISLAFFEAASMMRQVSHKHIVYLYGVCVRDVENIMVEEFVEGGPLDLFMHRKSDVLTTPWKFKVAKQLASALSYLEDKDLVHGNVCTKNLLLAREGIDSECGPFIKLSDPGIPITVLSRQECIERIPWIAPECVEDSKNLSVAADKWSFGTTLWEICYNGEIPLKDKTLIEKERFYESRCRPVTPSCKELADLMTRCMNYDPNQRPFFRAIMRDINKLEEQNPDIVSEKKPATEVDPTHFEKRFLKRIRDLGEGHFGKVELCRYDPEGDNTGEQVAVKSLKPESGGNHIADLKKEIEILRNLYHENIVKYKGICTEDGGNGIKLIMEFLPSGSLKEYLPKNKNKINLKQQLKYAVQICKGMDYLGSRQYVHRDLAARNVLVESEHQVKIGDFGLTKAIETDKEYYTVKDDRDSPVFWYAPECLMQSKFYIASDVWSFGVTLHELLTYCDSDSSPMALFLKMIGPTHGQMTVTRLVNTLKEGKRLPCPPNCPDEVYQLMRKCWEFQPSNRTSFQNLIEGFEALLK
In short: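 Luciferase-coupled ATP-depletion luminescence assay in 50 mM Hepes pH 7.5 with MgCl₂, MnCl₂, BGP, DTT and orthovanadate, 2 h at room temperature. Conditions per target: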

[2] = target: T1, Receptor-type tyrosine-protein kinase FLT3 (Homo sapiens, UniProt P36888); test: Inhibition of recombinant FLT3 using Poly (Glu,Tyr) as substrate after 2 hrs by luminescence assay
T1 sequence (P36888 whole entry): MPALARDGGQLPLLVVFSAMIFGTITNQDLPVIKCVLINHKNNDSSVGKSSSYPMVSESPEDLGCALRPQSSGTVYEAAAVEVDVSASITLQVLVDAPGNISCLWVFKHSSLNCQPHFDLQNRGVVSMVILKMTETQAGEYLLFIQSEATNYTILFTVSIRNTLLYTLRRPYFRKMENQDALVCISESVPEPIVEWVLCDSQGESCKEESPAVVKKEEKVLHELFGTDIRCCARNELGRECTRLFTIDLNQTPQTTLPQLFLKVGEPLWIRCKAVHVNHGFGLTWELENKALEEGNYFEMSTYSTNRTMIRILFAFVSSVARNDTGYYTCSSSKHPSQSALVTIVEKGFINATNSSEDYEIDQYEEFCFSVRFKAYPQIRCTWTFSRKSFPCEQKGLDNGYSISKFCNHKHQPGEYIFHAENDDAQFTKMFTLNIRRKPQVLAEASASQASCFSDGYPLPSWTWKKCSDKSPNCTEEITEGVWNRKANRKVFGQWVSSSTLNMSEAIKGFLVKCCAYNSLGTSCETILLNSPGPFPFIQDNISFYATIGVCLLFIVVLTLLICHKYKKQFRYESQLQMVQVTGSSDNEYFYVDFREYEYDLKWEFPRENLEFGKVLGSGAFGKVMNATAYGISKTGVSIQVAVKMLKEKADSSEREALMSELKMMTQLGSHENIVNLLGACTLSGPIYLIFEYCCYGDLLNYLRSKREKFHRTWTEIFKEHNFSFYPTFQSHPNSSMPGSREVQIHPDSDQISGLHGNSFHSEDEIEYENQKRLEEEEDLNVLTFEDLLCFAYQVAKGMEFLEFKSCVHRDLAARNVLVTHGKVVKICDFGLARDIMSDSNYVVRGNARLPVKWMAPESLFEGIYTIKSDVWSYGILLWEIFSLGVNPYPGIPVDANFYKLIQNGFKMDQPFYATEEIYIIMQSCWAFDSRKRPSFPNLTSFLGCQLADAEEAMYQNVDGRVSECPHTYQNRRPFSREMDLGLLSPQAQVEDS

[3] = target: Non-receptor tyrosine-protein kinase TYK2 (Homo sapiens, UniProt P29597); test: Inhibition of recombinant TYK2
Sequence of Non-receptor tyrosine-protein kinase TYK2 (P29597 whole entry): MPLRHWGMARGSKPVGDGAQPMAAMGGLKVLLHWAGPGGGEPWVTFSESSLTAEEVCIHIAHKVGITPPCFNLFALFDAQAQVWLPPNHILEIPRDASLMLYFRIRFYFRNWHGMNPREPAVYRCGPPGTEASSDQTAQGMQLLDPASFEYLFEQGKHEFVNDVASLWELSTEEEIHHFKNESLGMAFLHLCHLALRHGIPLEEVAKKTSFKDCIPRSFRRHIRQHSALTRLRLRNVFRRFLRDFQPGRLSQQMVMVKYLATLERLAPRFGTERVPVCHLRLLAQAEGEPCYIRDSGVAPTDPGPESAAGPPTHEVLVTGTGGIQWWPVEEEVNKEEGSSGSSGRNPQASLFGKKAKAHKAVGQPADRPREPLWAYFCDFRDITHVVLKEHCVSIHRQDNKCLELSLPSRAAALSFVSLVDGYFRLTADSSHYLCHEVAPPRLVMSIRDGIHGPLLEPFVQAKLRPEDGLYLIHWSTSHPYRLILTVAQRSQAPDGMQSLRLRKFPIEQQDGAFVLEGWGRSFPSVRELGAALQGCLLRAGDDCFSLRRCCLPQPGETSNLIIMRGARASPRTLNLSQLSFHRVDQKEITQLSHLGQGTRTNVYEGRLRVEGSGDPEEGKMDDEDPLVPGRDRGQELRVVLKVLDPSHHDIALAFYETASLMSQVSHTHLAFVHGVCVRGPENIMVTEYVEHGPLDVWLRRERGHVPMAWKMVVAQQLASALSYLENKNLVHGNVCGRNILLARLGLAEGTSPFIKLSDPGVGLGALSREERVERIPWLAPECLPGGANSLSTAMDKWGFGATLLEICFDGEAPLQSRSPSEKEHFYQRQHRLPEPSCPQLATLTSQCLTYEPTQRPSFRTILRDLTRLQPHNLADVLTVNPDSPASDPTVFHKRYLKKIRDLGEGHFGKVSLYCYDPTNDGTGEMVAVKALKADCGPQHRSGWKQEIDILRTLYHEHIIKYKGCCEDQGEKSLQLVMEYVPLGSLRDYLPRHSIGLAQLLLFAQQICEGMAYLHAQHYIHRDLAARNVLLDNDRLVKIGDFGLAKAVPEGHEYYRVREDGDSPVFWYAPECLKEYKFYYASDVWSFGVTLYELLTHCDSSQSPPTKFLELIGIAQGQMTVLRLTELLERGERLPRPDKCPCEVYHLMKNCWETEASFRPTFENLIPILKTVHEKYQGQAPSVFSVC

[4] = target: T2, Tyrosine-protein kinase JAK3 (Homo sapiens, UniProt P52333); test: Inhibition of recombinant JAK3 using Poly (Glu,Ala,Tyr) as substrate after 2 hrs by luminescence assay
T2 sequence (P52333 whole entry): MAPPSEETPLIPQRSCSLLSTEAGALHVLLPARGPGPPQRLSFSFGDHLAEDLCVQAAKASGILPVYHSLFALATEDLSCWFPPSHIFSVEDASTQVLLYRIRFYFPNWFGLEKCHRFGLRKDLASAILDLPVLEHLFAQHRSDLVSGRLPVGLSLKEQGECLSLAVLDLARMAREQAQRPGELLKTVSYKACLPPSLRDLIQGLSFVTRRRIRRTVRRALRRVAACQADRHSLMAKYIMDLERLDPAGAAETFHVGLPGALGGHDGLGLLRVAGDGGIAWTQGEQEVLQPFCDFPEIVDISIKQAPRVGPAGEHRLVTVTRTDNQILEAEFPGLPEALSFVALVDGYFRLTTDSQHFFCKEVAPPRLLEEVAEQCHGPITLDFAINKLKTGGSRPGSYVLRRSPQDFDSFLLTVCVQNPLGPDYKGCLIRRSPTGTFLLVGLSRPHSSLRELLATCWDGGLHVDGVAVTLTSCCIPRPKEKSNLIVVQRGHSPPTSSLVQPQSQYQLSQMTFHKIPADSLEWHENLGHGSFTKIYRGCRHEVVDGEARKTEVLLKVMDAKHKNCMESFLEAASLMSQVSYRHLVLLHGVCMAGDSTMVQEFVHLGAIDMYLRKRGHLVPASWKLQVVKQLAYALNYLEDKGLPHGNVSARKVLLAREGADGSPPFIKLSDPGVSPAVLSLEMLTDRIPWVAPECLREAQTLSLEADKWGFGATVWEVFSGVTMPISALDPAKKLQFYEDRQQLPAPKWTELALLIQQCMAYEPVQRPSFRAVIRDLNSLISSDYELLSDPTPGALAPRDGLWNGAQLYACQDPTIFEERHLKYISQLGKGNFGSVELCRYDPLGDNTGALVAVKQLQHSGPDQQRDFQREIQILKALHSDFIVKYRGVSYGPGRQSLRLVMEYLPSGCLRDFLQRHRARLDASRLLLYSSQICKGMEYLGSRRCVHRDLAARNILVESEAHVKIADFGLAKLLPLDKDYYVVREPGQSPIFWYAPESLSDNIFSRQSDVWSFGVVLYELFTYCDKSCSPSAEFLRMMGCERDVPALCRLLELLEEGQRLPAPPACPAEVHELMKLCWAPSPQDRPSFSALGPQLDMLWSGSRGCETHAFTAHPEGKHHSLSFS

[5] = Antiproliferative activity against mouse BA/F3 cells harboring JAK2 V617F mutation assessed as cell viability after 48 hrs by Cell titer Glo assay; assay type: functional; conditions: BaF3, 48 h
[6] = in vitro; conditions: mouse, liver microsomes
[7] = in vitro; conditions: human, liver microsomes
[8] = test system: MV4-11; test: Antiproliferative activity against human MV4-11 cells harboring FLT3 […] mutant assessed as cell viability after 48 hrs by Cell titer Glo assay; assay type: functional; conditions: MV4-11, 48 h
[9] = target: Tyrosine-protein kinase JAK2 (Homo sapiens, UniProt O60674); test: Inhibition of recombinant JAK2 using Poly (Glu,Ala,Tyr) as substrate after 2 hrs by luminescence assay
Sequence of Tyrosine-protein kinase JAK2 (O60674 whole entry): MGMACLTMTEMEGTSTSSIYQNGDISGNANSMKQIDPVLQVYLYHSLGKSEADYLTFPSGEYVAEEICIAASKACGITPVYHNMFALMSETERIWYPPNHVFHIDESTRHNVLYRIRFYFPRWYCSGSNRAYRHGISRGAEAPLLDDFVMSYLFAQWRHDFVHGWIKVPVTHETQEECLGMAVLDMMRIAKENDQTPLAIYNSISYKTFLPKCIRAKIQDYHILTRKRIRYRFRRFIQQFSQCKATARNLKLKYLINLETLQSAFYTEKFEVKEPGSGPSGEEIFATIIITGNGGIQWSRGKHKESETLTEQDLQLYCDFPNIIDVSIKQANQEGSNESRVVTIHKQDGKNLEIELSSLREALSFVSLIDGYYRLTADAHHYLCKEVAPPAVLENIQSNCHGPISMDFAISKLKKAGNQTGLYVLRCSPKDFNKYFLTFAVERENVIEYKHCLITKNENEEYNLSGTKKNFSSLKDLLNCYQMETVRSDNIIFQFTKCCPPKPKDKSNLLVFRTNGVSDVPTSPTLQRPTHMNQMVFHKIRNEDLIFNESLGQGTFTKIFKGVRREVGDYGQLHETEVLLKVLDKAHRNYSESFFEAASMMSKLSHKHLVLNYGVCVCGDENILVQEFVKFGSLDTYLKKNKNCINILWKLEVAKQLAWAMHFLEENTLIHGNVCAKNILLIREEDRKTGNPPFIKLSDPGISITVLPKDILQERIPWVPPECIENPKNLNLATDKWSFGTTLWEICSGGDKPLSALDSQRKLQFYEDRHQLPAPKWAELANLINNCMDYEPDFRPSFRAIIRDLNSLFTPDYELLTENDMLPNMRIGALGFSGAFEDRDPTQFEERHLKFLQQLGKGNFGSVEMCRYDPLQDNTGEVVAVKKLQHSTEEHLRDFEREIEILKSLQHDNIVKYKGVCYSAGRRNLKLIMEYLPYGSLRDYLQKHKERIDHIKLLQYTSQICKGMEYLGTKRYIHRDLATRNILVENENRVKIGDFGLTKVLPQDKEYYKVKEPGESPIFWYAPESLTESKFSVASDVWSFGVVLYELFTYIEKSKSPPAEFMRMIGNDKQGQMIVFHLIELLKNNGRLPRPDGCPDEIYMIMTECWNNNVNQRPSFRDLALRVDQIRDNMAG

[10] = physchem; conditions: phosphate buffer saline, pH 7
[11] = target: Cyclin-dependent kinase 2/cyclin A (Homo sapiens, UniProt P24941); test: Inhibition of recombinant CDK2/Cyclin A using RbinG as substrate after 2 hrs by luminescence assay; assay type: protein-complex assay
[12] = in vitro; conditions: PAMPA
[13] = target: Cytochrome P450 3A4 (Homo sapiens, UniProt P08684)
Sequence of Cytochrome P450 3A4 (P08684 whole entry): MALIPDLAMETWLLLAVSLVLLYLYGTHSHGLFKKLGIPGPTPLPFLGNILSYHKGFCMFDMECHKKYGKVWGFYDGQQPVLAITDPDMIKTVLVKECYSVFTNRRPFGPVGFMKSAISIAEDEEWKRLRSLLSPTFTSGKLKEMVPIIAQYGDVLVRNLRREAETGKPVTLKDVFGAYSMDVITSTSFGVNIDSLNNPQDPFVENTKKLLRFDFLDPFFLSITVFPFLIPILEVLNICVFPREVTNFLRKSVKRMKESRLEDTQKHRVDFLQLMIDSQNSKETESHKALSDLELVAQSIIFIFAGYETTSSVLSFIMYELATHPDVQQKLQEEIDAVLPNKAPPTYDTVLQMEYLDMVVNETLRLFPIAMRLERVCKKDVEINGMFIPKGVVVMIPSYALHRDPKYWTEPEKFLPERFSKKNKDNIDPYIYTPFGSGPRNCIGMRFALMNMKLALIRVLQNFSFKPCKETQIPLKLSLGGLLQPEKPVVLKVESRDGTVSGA

[14] = target: Cytochrome P450 2D6 (Homo sapiens, UniProt P10635)
Sequence of Cytochrome P450 2D6 (P10635 whole entry): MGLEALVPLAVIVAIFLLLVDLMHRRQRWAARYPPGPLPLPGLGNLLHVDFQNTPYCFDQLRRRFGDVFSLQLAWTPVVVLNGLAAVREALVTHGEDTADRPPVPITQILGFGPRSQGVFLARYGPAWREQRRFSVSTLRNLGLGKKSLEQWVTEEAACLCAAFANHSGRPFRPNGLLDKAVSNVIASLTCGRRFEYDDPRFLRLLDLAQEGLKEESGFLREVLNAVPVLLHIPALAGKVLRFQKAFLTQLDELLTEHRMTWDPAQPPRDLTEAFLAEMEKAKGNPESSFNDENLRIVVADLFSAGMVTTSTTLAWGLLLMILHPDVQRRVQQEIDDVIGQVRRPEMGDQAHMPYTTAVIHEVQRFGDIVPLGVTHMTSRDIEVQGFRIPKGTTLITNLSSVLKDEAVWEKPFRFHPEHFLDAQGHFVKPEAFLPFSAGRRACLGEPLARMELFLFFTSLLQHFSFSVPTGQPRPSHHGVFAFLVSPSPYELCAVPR

SMILES | IC50 [1] [nM] | IC50 [2] [nM] | IC50 [3] [nM] | IC50 [4] [nM] | GI50 [5] [nM] | half-life at 5 µM [6] [min] | half-life at 5 µM [7] [min] | GI50 [8] [nM] | IC50 [9] [nM] | solubility [10] [µg/mL] | IC50 [11] [nM] | Papp at 5 h, 1 µM [12] [×10⁻⁶ cm/s] | IC50 [13] [nM] | IC50 [14] [nM]
Cc1cnc2nc1-c1cccc(c1)COCC=CCOCc1cc(ccc1OCCN1CCCC1)N2 | 1000 | 19 | 57 | 89 | 180 | 40 | > 60 | 51 | 7 | – | – | – | – | –
COc1ccc2cc1COCC=CCOCc1cc(ccc1OCCN1CCCC1)Nc1nccc-2n1 (mixture of isomers) | > 10000 | 92 | 180 | 890 | 100 | 29 | > 60 | 85 | 19 | 60.8 | > 10000 | 10.1 | > 10000 | > 10000
CCN(CC)CCOc1ccc2cc1COCC=CCOCc1cccc(c1)-c1ccnc(n1)N2 (mixture of isomers) | 3500 | 29 | 79 | 620 | 150 | 16 | 44 | 37 | 24 | 147 | 4700 | 15.8 | 2800 | > 10000
C1=CCOCc2cc(ccc2OCCN2CCCCC2)Nc2nccc(n2)-c2cccc(c2)COC1 (mixture of isomers) | 950 | 26 | 84 | 750 | 160 | 11 | > 60 | – | 15 | – | 2700 | 3.93 | 370 | > 10000
